Bioassay records: PubChem BioAssay, several laboratories
SR-BI uptake up – SR-BI HDL lipid transfer activation; CHO ldlA[mSR-BI] cells, DiI-HDL uptake fluorescence, 3 h; 100 = double the neutral-control signal; activation, % at 12.5 µM; hit rate 0.096% among 320,000;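 active = mean replicate activation of at least 60% and every replicate at or above 60%; inconclusive = mean or all-replicate condition met, but not both; inactive = mean below 60% and not all replicates reaching 60%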
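system = CHO ldlA[mSR-BI] cells, LDL receptor-null, SR-BI overexpressing | medium = Ham's F12 with 0.5% BSA, HEPES 25 mM, pH 7.4 | probe or stimulus = DiI-HDL 10 µg/mL | compound dosing = single-point compound dose | incubation = compound exposure 3 h, 37 °C | technique = DiI fluorescence, bottom read | read-out = cell-associated DiI fluorescence as measure of HDL uptake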
HIF activator – HIF pathway transcriptional activation; U2OS HRE-luciferase reporter, luminescence; normalized: DMSO 0%, desferrioxamine 100%; activation, % at 7.5 µM (by protocol); hit rate 0.32% among 300,000;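 active = mean activation of at least 10% of the iron chelator positive control signal, with at least half of replicates also reaching 10%; inconclusive = mean and replicate majority disagree about reaching 10%; inactive = mean and most replicates under 10%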
ABCB6 inh 2 – human ABCB6 transporter inhibition; fluorescence ratio to DMSO, % at 10 µM; K562-ABCB6 porphyrin accumulation, flow cytometry, 1 h; stronger effect = lower value; hit rate 0.19% among 360,000; Q9NP58;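 active = fluorescence ratio to DMSO below 75%, the collection mean minus 3 SD; inconclusive = too few cells collected in the well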;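 also: signal is porphyrin accumulated inside mitochondria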
GAA850 FXN act – increases GAA850 frataxin promoter reporter activity; HEK293 lucGAA850 FXN promoter luciferase reporter, 24 h; percent of 10 µM SAHA response; activation, % at 6 µM; hit rate 0.56% among 360,000;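 active = activation above the average of all compounds screened plus 3 SD, cutoff fixed separately per campaign, cut at about 7.5% in these data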
AHR act – activates the human aryl hydrocarbon receptor | P35869 | AHR-responsive luciferase reporter cells, luminescence | activation, % at 5 µM | hit rate 2.5% among 320,000 | AID 2796; in the data active = activation above about 47%
SR-BI DiI inh – mouse SR-BI HDL lipid transfer inhibition. ldlA[mSR-BI] CHO cells, DiI-HDL uptake fluorescence, 3 h. inhibition, % at 12.5 µM. hit rate 0.96% among 320,000. AID 488896;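 active = mean replicate inhibition of at least 70% and a set share of replicates each scoring 70 or more; inconclusive = meets just one of the two criteria; inactive = fails both criteria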
Target sequence (Q61009 whole entry, looked up): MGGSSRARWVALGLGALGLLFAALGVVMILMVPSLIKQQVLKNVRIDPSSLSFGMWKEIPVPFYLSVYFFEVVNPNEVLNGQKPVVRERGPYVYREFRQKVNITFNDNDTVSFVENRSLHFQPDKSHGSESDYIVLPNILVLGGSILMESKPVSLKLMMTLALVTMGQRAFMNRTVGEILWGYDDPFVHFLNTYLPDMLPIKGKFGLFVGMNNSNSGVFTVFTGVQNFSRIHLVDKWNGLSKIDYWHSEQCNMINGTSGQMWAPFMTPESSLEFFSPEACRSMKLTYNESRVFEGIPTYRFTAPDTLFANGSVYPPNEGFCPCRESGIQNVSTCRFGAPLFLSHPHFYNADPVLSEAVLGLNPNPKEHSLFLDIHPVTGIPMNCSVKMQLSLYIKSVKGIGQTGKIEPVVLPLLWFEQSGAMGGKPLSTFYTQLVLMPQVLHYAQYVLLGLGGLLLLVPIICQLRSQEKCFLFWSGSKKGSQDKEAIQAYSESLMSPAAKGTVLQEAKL
Hits are given with their value; - = inactive; ? = inconclusive; . = not tested or not shown. Hits are enriched below; roughly 3.9% of the tested compounds scored in any of these assays.

SMILES | SR-BI uptake up | HIF activator | ABCB6 inh 2 | GAA850 FXN act | AHR act | SR-BI DiI inh
CCOc1ccc(N(CC(=O)Nc2ccccc2)S(C)(=O)=O)cc1 | - | - | - | - | - | -
O=C(NCCN1CCCC1)c1ccc(Cn2c(=S)[nH]c3ccc(Br)cc3c2=O)cc1 | - | - | - | - | - | -
COC(=O)c1sccc1NC(=S)N1CCCC(C)C1 (configuration not stated) | - | - | - | - | - | -
O=C(NNc1nc2cc3c(cc2s1)OCCO3)c1ccc(F)cc1 | - | - | - | - | - | -
Cc1cc2nn(-c3cccc4ccccc34)nc2cc1NC(=O)c1cccs1 | - | - | - | - | 57 | -
Cc1csc(NC(=O)c2ccc3ccccc3n2)n1 | - | - | - | - | 74 | -
O=[N+]([O-])c1cccc2ccc(/C=C/c3ccc(Cl)cc3)nc12 | - | - | - | - | 61.9 | -
CCN(CC)CCNC(=O)Cn1c(-c2ccccn2)nc2ccccc21 | - | - | - | - | - | -
Brc1cc2[nH]cnc2c2ccccc12 | - | - | - | - | 63 | -
N/C(=N\OC(=O)c1ccccc1Cl)c1ccccc1 | - | - | - | - | 53.8 | -
Cc1cc(-c2ccc(S(=O)(=O)N(C)c3ccc(C)c(C)c3)s2)on1 | - | - | - | - | - | -
Cc1cnc(NC(=O)/C=C/c2ccc(Br)o2)s1 | - | - | - | - | - | -
Cc1ccc2nc(SC(C)C(=O)N3CCOCC3)[nH]c2c1 (configuration not stated) | - | - | - | - | 50 | -
CC(C)COc1ccc(C(=O)Nc2ccc([N+](=O)[O-])cc2)cc1 | - | 15.2 | - | - | - | -
COc1ccc(C=C2C=C(C(C)(C)C)C(=O)C(C(C)(C)C)=C2)cc1OC | - | - | - | - | - | -
Cc1csc(NC(=O)c2cnc3ccccc3n2)n1 | - | - | - | - | 57 | -
CCN1CCSc2ccc(C(=O)NCc3cc(Br)ccc3OC)cc21 | - | - | - | - | - | -
O=C(Nc1ccccc1)c1cc([N+](=O)[O-])ccc1NC1CCCCC1 | - | - | - | - | 51.7 | -
Oc1ccccc1CNc1cnc2ccccc2c1 | - | - | - | - | 48.9 | -
CCC(C)c1ccc2oc(-c3ccc(NC(=O)Cn4cnc5c(=O)n(C)c(=O)n(C)c54)cc3)nc2c1 (configuration not stated) | - | 10.4 | - | - | - | -
NC(=O)NCCC1=CCCCC1 | 93 | - | - | - | - | -
COc1ccccc1-c1nnc(NC(=O)c2ccc3c(c2)OCO3)s1 | - | - | - | - | - | -
CN(C)c1nc(N)nc(CSc2n[nH]c(-c3ccccc3)n2)n1 | - | - | - | - | - | -
CCc1ccccc1NC(=O)C(C)n1nc([N+](=O)[O-])c(Br)c1C (configuration not stated) | - | - | - | - | - | -
CCCCC(CCC(=O)O)(C(=O)OCC)c1csc(Nc2ccccc2)n1 (configuration not stated) | - | - | - | - | - | -
SMILES | SR-BI uptake up | HIF activator | ABCB6 inh 2 | GAA850 FXN act | AHR act | SR-BI DiI inh
COc1ccc(C2=CSC(/N=C/c3ccc(F)cc3)=NN2)cc1 | - | . | - | - | 70 | 75
CC(=O)N(c1ccc(C)cc1)C1C=CS(=O)(=O)C1 (configuration not stated) | - | . | - | - | - | -
COc1ccc(C2OCC(C)(C)CO2)cc1OC | 77 | . | - | - | . | -
CCn1c(O)c(/C=N/NC(=O)c2ccncc2)c(=O)n(CC)c1=S | - | - | - | - | . | 74.2
COc1ccc(NC(=O)N(C)[C@H]2C[C@H]3c4[nH]c5ccc(-c6ccc7c(c6)OCO7)cc5c4CCN3C[C@H]2[C@H](C)O)cc1 | . | . | - | - | . | .
O=c1c2c(-c3cccs3)csc2ncn1-c1ccc(Br)cc1 | - | - | - | - | 65 | -
O=C(c1ccc(Cl)c(S(=O)(=O)N2CCCCCC2)c1)N1CCCC1 | - | - | - | - | - | -
CCN1CCN(C(=O)c2ccc(S(=O)(=O)Nc3ccccc3)cc2)CC1 | - | . | - | - | - | -
O=c1cc(CCl)nc2sc3ccccc3n12 | . | - | - | - | - | .
CNC(=O)c1[nH]cnc1C(=O)Nc1cccc(Cl)c1 | - | . | - | - | 55 | -
O=C(N/N=C/c1ccco1)c1cc(-c2cccc(Br)c2)nc2ccccc12 | - | - | - | - | 50 | -
